Assay outcomes from PubChem.
UPR CHOP act: apoptotic UPR (CHOP) activation. activation, % at 10 µM. 330,000 compounds, 0.34% hits. CHO-CHOP luciferase reporter, luminescence; percent of tunicamycin response over DMSO baseline;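 active = at 10 µM dose, activation of 40% or more, normalized to positive control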
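measured by = luciferase luminescence | assay system = CHO-CHOP cells, stable luciferase reporter of PERK-eIF2a-CHOP signalling | amount = 500 reporter cells seeded per well | timing = 6 h compound exposure at 37 °C after overnight seeding | controls = positive tunicamycin 10 µg/mL, negative DMSO alone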
tim23-1 inh: growth inhibitors of tim23-1 mutant yeast; S. cerevisiae tim23-1 growth, BacTiter-Glo luminescence, 24 h; inhibition, % at 20 µM; 330,000 compounds, 1.3% hits; AID 463212;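 active = growth inhibition of the mutant yeast at or above 50%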;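 note: temperature-sensitive mutant grown at 25 °C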
tim10-1 inh: tim10-1 yeast growth inhibition; S. cerevisiae tim10-1 ts strain growth, BacTiter-Glo, 24 h; inhibition, % at 20 µM; 330,000 compounds, 2.2% hits; AID 463190;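 active = inhibition of at least 40%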;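 note: mutant grown at 25 °C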
UPR XBP1 act: adaptive UPR (XBP1) activation; CHO-XBP1 luciferase reporter, IRE1-XBP1 UPR activation, luminescence; percent of tunicamycin response, DMSO as zero; activation, % at 20 µM; 330,000 compounds, 0.33% hits;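 active = versus positive control, 20 µM dose yields 30% or more activation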
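Test system: CHO-XBP1 luciferase reporter cells | Buffer or medium: Serum-containing F12 medium, 10% FBS | Schedule: 6 h compound exposure at 37 °C, 5% CO2 | Detection: Steady-Glo luciferase glow luminescence, 10 min after reagent addition | Read-out basis: Activation, % of tunicamycin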
TIM10 inh: growth inhibitors of TIM10 yeast strain | S. cerevisiae TIM10 strain growth, BacTiter-Glo luminescence, 24 h | inhibition, % at 10 µM | 330,000 compounds, 1.4% hits | AID 463195;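 active = inhibition of 40% or more at the single tested concentration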;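 note: wild-type TIM10 isogenic control strain grown at permissive 25 °C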
CHOP UPR conf: apoptotic UPR (CHOP) activation, confirmed; shares compounds with UPR CHOP act; CHO-CHOP cells, CHOP-luciferase reporter luminescence; percent of tunicamycin response, DMSO as zero; activation, % at 10 µM; 1,000 compounds, 64% hits; AID 463112; in the data active = activation above about 33%
Each line names hits and unclear results; the compound was inactive in the other large screens (follow-up assays come after a bar, where shown). The list is not random: actives were taken first. Their share in the collection is about 3.9%.

CCN(CC)C(=O)c1[nH]cnc1C(=O)N[C@H](C)c1ccccc1	none
Cc1cc(OCC(=O)OCC(=O)c2ccc[nH]2)ccc1Cl	none
CCCCN(CC(=O)NC1CCCC1)C(=O)C(=O)Nc1ccc2c(c1)OCCO2	none
S=C1SCN(Cc2ccco2)CN1Cc1ccco1	UPR CHOP act 58.9 | CHOP UPR conf 47.4
Cc1cc(NC(=O)Nc2ccc(Cl)c(Cl)c2)no1	none
Cc1cc(-n2c(SCC(=O)NCCC3=CCCCC3)nc3n[nH]c(C)c3c2=N)ccc1Cl	none
COc1cccc(-c2nnc(SCC(=O)NC3CCS(=O)(=O)C3)n2C)c1 (configuration not stated)	none
ClC1=C(Cl)C(Cl)=C(Cl)C1=C/C=C/c1ccccc1	UPR CHOP act 55.4 | CHOP UPR conf inactive
C/C(=N\NC(=O)c1ccc(F)cc1)c1ccccn1	UPR CHOP act 302.8 | CHOP UPR conf 266.7
O=C(CSc1ccc2ccccc2c1)NCCc1ccc(O)c(O)c1	UPR CHOP act 55.0 | CHOP UPR conf 45.9
COCCn1c(-c2ccc(Br)cc2)nc2oc3cc(OC)ccc3c(=O)c2c1=O	none
CN(Cc1ccccc1)S(=O)(=O)c1ccc(Cl)c(C(=O)OCC(=O)NC2CCS(=O)(=O)C2)c1 (configuration not stated)	none
O=C(Nc1ccc(S(=O)(=O)N2CCOCC2)cc1)c1ccc([N+](=O)[O-])o1	UPR CHOP act 139.0 | CHOP UPR conf 97.8
CCN1CSC(=S)N(Cc2ccccc2)C1	UPR CHOP act 86.5 | CHOP UPR conf 90.7
CCN(CC)S(=O)(=O)c1cccc(C(=O)NCCc2ccccc2)c1	none
O=C(COC(=O)c1ccc(O)cc1)Nc1ccc2c(c1)OCO2	none
CC1(C)C(=O)Nc2ccccc2N1C(=O)Cn1ncc(Cl)c(Cl)c1=O	UPR CHOP act 50.1 | CHOP UPR conf inactive
COc1ccc(-n2nnnc2CNC(=O)c2ccc3c(c2)OCO3)cc1	none
COc1cc(C)nc(N(Cc2ccccc2)S(=O)(=O)c2ccccc2)n1	none
Oc1ccc(-c2csc(Nc3ccccn3)n2)cc1O	UPR CHOP act 167.7 | CHOP UPR conf 130.3
CC1CN(S(=O)(=O)c2cccc(C(=O)NCc3ccco3)c2)CC(C)O1 (configuration not stated)	none
COc1ccc(-c2cc3ccccc3oc2=O)cc1NC(=S)NC(=O)c1ccc2c(c1)OCCO2	UPR CHOP act 86.5, UPR XBP1 act 198.5 | CHOP UPR conf 55.0
CC(=O)Nc1ccc2nc(NC(=O)c3ccc([N+](=O)[O-])o3)sc2c1	UPR CHOP act 61.3 | CHOP UPR conf inactive
COc1ccc(Cc2nnc(NC(=O)Nc3ccccc3)s2)cc1OC	none
O=S(=O)(Nc1cc(F)ccc1F)c1cccc2nonc12	none
O=C1C(Cl)=C(NC(=O)c2ccccc2)C(=O)C(Cl)=C1NC(=O)c1ccccc1	UPR CHOP act 86.0 | CHOP UPR conf 50.4
CSc1nc(-c2ccccc2)nc(C(C)C)n1	none
O=C(NCCC(=O)N1CCN(c2ccc(F)cc2)CC1)c1ccco1	none
O=C(Nc1ccc(S(=O)(=O)N2CCOCC2)cc1)c1ccc([N+](=O)[O-])s1	UPR CHOP act 67.9 | CHOP UPR conf inactive
Cc1ccccc1Nc1nc(N)nc(CSc2nc3ccccc3s2)n1	none
Oc1ccc(-c2csc(Nc3cccc4ccccc34)n2)cc1O	UPR CHOP act 131.0 | CHOP UPR conf 141.9
O=C1NN(c2ccccc2)C(=O)/C1=C/c1ccc(Sc2ccc(Cl)cc2)o1	UPR CHOP act 61.2 | CHOP UPR conf 43.2
NC(=O)C1CCN(C2=C(Cl)C(=O)c3ccccc3C2=O)CC1	UPR CHOP act 393.6 | CHOP UPR conf inactive
Cc1ccnc(Nc2nc(-c3ccc(O)c(O)c3)cs2)c1	UPR CHOP act 75.9 | CHOP UPR conf 181.3
O=C(Nc1cc([N+](=O)[O-])ccc1F)c1ccc2c(c1)OCCO2	UPR CHOP act 98.9 | CHOP UPR conf inactive
CCc1n[nH]c(=S)n1/N=C/c1ccc(-c2ccc(Br)cc2)o1	none
CC(C)CC(=O)NC(=S)Nc1ccc(N2CCN(C(=O)c3cccs3)CC2)cc1	none
O=C(c1ccc(-c2cccc([N+](=O)[O-])c2)o1)N1CCN(c2ccc([N+](=O)[O-])cc2)CC1	none
Cc1cc(NC(=O)CN2C(=O)NC(C)(c3ccc(Cl)cc3Cl)C2=O)no1 (configuration not stated)	none
O=C(/C=C/c1cccnc1)c1ccc(NC(=O)c2cccc(Br)c2)cc1	UPR CHOP act 91.3 | CHOP UPR conf 196.8
O=C(CCN1C(=O)C2C3C=CC(C4CC34)C2C1=O)Oc1cccc2cccnc12 (configuration not stated)	UPR CHOP act 71.9 | CHOP UPR conf 60.2
CC1(C)CC(=O)C2=C(C1)N=c1s/c(=C/c3ccc(F)c(F)c3)c(=O)n1C2c1ccc(F)cc1 (configuration not stated)	UPR CHOP act 40.2 | CHOP UPR conf inactive
CCN1C(=O)[C@@H]2Cc3c([nH]c4ccccc34)C(c3cc(OC)c(OC)c(OC)c3)N2C1=S (some centres not stated)	none
CC(=O)Nc1ccc(S(=O)(=O)N2CCC(c3nc4ccc(C)cc4[nH]3)CC2)cc1	none
CCOC(=O)c1c(NC(=O)c2ccco2)n(C2CCCCC2)c2nc3ccccc3nc12	UPR CHOP act 40.4 | CHOP UPR conf inactive
O=Cc1c(OCc2ccccc2)ccc2ccccc12	none
CCC(C)Sc1ccc(-c2nc3cnccn3c2NC2CCCCC2)cc1 (configuration not stated)	none
COc1ccc(C(=O)Nc2ccccc2C(=O)N/N=C/c2ccccn2)cc1OC	UPR CHOP act 101.2 | CHOP UPR conf 100.0
COc1cc(/C=C2\C(=O)ON=C2c2ccc(Cl)cc2)ccc1O	UPR CHOP act 180 | CHOP UPR conf 143
Cc1cccc(C(=O)O/N=C(\N)CS(=O)(=O)c2ccccc2)c1	none
CC(=O)Oc1ccc(OC(C)=O)c(SCCCCCN2CCOCC2)c1	UPR CHOP act 72.8 | CHOP UPR conf 33.2
O=C(N/N=C(\c1ccccc1)c1cccnc1)c1cccc(F)c1	UPR CHOP act 51.2 | CHOP UPR conf 90.7
COc1ccc(C(=O)N/N=C/c2ccccn2)cc1OC	none
C=CCOC(=O)c1sc(NC(=O)c2ccc(OC)cc2)nc1C	UPR CHOP act 43 | CHOP UPR conf inactive
O=C(Nc1ccc(Nc2ccccc2)cc1)c1ccc(Cl)cc1	none
Cc1ccc(Sc2ccc(/C=C3/C(=O)NN(c4ccccc4)C3=O)o2)cc1	UPR CHOP act 43.7 | CHOP UPR conf 40.1
